Measurements as given in ChEMBL document CHEMBL4765452, “Discovery of (E)-N-(4-methyl-5-(3-(2-(pyridin-2-yl)vinyl)-1H-indazol-6-yl)thiazol-2-yl)-2-(4-methylpiperazin-1-yl)acetamide (IHMT-TRK-284) as a novel orally available type II TRK kinase inhibitor capable of overcoming multiple resistant mutants” (Eur J Med Chem, 2020).

Key:
[1] = target: High affinity nerve growth factor receptor (Homo sapiens, UniProt P04629); test: Inhibition of TRKA in human KM-12-LUC cells assessed as reduction in AKT phosphorylation at T308 residue after 2 hrs by Western blot analysis; assay type: cell-based, KM12-Luc
Method in brief: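 KM-12-LUC (TPM3-TRKA fused colon cancer cells) grown in RPMI 1640 with 10% FBS and 1% penicillin/streptomycin at 37 °C under 5% CO2. Serially diluted compound added for 2 h. Lysates western blotted for phospho-AKT (T308/S473) and phospho-ERK1/2 (T202/Y204).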

[2] = Tmax in mouse at 10 mg/kg, po; assay type: ADME, organism-based; details: in vivo
Method in brief: (§1)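 Single-dose PK in mice, Sprague Dawley rats and beagle dogs, given i.v. (1 mg/kg) or p.o. (10 mg/kg mice and rats; 5 mg/kg dogs). AUC0-t, T1/2, Tmax and oral bioavailability (F) derived from plasma profiles.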

[3] = Half life in mouse at 1 mg/kg, iv; assay type: ADME, organism-based; details: in vivo
[4] = Apparent clearance in mouse at 10 mg/kg, po; assay type: ADME, organism-based; details: in vivo, read-out: CLz/F (converted)
[5] = Cmax in mouse at 10 mg/kg, po; assay type: ADME, organism-based; set-up: route oral, dose 10 mg/kg; details: in vivo
[6] = Tmax in Sprague-Dawley rat at 10 mg/kg, po; assay type: ADME, organism-based; details: in vivo; method in brief: as §1
[7] = Cmax in Sprague-Dawley rat at 10 mg/kg, po; assay type: ADME, organism-based; set-up: route oral, dose 10 mg/kg; details: in vivo
[8] = Oral bioavailability in Sprague-Dawley rat at 10 mg/kg; assay type: ADME, organism-based; details: in vivo; method in brief: as §1
[9] = Tmax in Beagle dog at 5 mg/kg, po; assay type: ADME, organism-based, Canis lupus familiaris; details: in vivo; method in brief: as §1
BaF3 [10] = test: Antitumor activity against mouse BAF3 cells harboring LMNA fused TRKA-F589L mutant allografted in nude mouse assessed as tumor growth inhibition at 80 mg/kg, po administered once daily for 10 days relative to control; assay type: functional; details: 240 h, time 10 day, read-out: TGI
Method in brief: (§2)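 Nu/nu mice given 1 million BaF3 cells (TEL-TRKA, TEL-TRKB, TEL-TRKC, LMNA-TRKA-F589L or LMNA-TRKA-G667S) in DMEM, 1:1 with matrigel, injected subcutaneously into the right flank; oral gavage began at 200–400 mm³, 5 mice per group, compound in 0.5% methylcellulose/0.4% Tween 80 in ddH₂O, 10 days; tumor volume [(W²×L)/2] and body weight recorded daily; TGI versus vehicle.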

BaF3 [11] = test: Antitumor activity against mouse BAF3 cells harboring LMNA fused TRKA-G667S mutant allografted in nude mouse assessed as tumor growth inhibition at 80 mg/kg, po administered twice daily for 10 days relative to control; assay type: functional; details: 240 h, time 10 day, read-out: TGI; method in brief: as §2
BaF3 [12] = test: Antitumor activity against mouse BAF3 cells harboring TEL fused TRKA allografted in nude mouse assessed as tumor growth inhibition at 40 mg/kg, po administered once daily for 10 days relative to control; assay type: functional; details: 240 h, time 10 day, read-out: TGI; method in brief: as §2
[13] = Toxicity in mouse xenografted with mouse BAF3 cells harboring TEL fused TRKA assessed as effect on body weight at 40 to 80 mg/kg, po administered once daily for 10 days; assay type: organism-based; details: in vivo, 240 h, dose 40-80 mg/kg/day, time 10 day
Method in brief: (§3)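 nu/nu mice were given subcutaneous right-flank implants in 1:1 DMEM/matrigel: 1 million BaF3 fusion cells or 5 million KM-12-LUC cells. Oral gavage started at 150–200 mm3 (xenograft) or 200–400 mm3 (allograft). Dosing used 40 or 80 mg/kg in HKI vehicle (0.5% methylcellulose/0.4% Tween 80 in ddH2O), with 5 mice per group. Body weight was recorded daily and behaviour observed.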

[14] = Toxicity in mouse xenografted with mouse BAF3 cells harboring TEL fused TRKC assessed as effect on body weight at 40 to 80 mg/kg, po administered once daily for 10 days; assay type: organism-based; details: in vivo, 240 h, dose 40-80 mg/kg/day, time 10 day; method in brief: as §3
[15] = Toxicity in mouse xenografted with mouse BAF3 cells harboring TEL fused TRKB assessed as effect on animals behaviour at 40 to 80 mg/kg, po administered once daily for 10 days; assay type: organism-based; details: in vivo, 240 h, dose 40-80 mg/kg/day, time 10 day; method in brief: as §3
[16] = Toxicity in mouse xenografted with human […] cells assessed as effect on abnormal behaviour at 40 to 80 mg/kg, po administered once daily for 10 days; assay type: organism-based; details: in vivo, 240 h, dose 40-80 mg/kg/day, time 10 day; method in brief: as §3

High affinity nerve growth factor receptor, sequence (P04629 whole entry, the tested form may be a part): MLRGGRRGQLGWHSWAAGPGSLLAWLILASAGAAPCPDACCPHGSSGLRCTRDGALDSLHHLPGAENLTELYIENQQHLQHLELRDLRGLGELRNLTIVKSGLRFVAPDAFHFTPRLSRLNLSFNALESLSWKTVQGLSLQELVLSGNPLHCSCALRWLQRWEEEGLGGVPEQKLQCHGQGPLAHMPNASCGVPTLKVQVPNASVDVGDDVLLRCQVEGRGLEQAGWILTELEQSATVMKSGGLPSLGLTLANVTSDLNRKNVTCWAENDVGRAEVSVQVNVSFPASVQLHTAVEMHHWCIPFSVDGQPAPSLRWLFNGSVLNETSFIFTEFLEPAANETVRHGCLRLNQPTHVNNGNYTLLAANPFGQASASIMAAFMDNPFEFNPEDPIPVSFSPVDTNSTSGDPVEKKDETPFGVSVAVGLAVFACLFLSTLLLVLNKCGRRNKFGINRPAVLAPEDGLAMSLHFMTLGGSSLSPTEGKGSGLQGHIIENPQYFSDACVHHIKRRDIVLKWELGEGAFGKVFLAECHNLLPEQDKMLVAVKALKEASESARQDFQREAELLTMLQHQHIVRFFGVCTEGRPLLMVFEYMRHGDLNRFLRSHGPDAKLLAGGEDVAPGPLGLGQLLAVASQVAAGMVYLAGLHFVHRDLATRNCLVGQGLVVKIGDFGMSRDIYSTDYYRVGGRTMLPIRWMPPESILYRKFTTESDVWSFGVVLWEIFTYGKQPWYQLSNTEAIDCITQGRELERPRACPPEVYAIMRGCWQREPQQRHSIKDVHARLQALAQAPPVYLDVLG

Cc1nc(NC(=O)CN2CCN(C)CC2)sc1-c1ccc2c(/C=C/c3ccccn3)n[nH]c2c1
EC50 [1]: < 30 nM
Tmax [2]: 1.5 h
t1/2 [3]: 2.6 h
CL/F [4]: 108 mL/min/kg
Cmax [5]: 258 ng/mL
Tmax [6]: 4.7 h
Cmax [7]: 139 ng/mL
bioavailability [8]: 26%
Tmax [9]: 4.3 h
inhibition in vivo at 80 mg/kg/day (BaF3 [10]): 87.7%
inhibition in vivo at 80 mg/kg (BaF3 [11]): 89.1%
inhibition in vivo at 40 mg/kg/day (BaF3 [12]): 52.2%
Activity [13]: Non-Toxic
Activity [14]: Non-Toxic
Activity [15]: Non-Toxic
Activity [16]: Non-Toxic
